pEC50: −log10 of the molar value.
Columns and labels:
[1] = tested on: Hepatitis C virus; assay: Antiviral activity against HCV con1 subgenomic replicon infected in human HuH7 cells assessed as reduction in viral RNA replication by qRT-PCR analysis; format: functional, organism-based, Hepacivirus hominis; conditions: isolate Con1, Huh-7
In short: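 Con1 subgenomic replicon Huh-7 cells (neomycin selection, kept in DMEM/10% FBS with 0.25 mg/ml G418) treated with compounds in DMEM, 2% FBS, 0.5% DMSO, no G418, at 37°C. Total RNA extracted; HCV RNA copy number by multiplex Taqman QRT-PCR. EC50/EC90 by 4-parameter curve fit; EC50 is the mean of ≥2 independent runs.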

[2] = Drug metabolism in Beagle dog liver assessed as 2a-TP level at 9.87 mg/kg, po administered as single dose measured at 12 hrs by LC-MS/MS analysis; format: ADME, organism-based, Canis lupus familiaris; conditions: in vivo
In short: (§1)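 Male non-naïve beagle dogs fasted overnight, single oral dose of 9.87 mg/kg (5 mg/kg parent nucleoside equivalent) as a solution in 40% PEG400/water. Liver extracts analysed for NTP by LC-MS/MS against liver-homogenate calibrants. N=2 at 4 h, N=3 at 12 and 24 h.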

[3] = Drug metabolism in Beagle dog liver assessed as 2a-TP level at 9.87 mg/kg, po administered as single dose measured at 4 hrs by LC-MS/MS analysis; format: ADME, organism-based, Canis lupus familiaris; conditions: in vivo; in short: as §1
[4] = tested on: Hepatitis C virus; assay: Antiviral activity against HCV genotype 1 infected in human assessed as reduction in viral infection at 800 mg, qd measured after 6 weeks in presence of odalasvir/simeprevir relative to control; format: functional, Hepacivirus hominis; design: scale not given: the % may be the effect or the level left
[5] = Cytotoxicity against human HuH7 cells infected with HCV con1 subgenomic replicon assessed as reduction in cell viability measured after 3 days by CellTiter-blue cell viability assay; format: cell-based, Huh-7
In short: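 Con1 replicon Huh-7 cells treated as for the replicon assay (DMEM, 2% FBS, 0.5% DMSO, no G418, 37°C) for 3 days. Viability by CellTiter-Blue; CC50 by curve fitting.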

[6] = Cytotoxicity against human A549 cells treated for 8 days measured post-last dose by Celltiter-glo luminescent assay; format: cell-based
In short: (§2)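 Cells at 1×10^5/well on collagen I, first kept 8 days in recommended medium without drug. Then compound exposure for 8 days, refed every other day. Viability by CellTiter-Glo luminescence; CC50 by curve fitting.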

[7] = Cytotoxicity against human HuH7 cells treated for 8 days measured post-last dose by Celltiter-glo luminescent assay; format: cell-based, Huh-7; in short: as §2
[8] = Drug metabolism in human primary hepatocytes assessed as 2a-TP formation after 24 hrs by LC-MS/MS analysis
[9] = Drug metabolism in human primary hepatocytes assessed as 2a-TP formation at 10 uM after 6 to 24 hrs by LC-MS/MS analysis
[10] = Cytotoxicity against human HepG2 cells treated for 8 days measured post-last dose by Celltiter-glo luminescent assay; format: cell-based; in short: as §2
[11] = tested on: Hepatitis C virus; assay: Antiviral activity against HCV genotype 1a H77 expressing NS5B measured after 3 days by bright-glo luciferase reporter gene assay; format: functional, organism-based, Hepacivirus hominis; conditions: subtype 1a H77, 72 h
In short: (§3)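 Chimeric replicons carrying the NS5B of each genotype (1a H77, 1b Con1, 2b ADQ73660, 3a NZL1, 4a ABD75829). Firefly luciferase is driven by the poliovirus IRES and the HCV nonstructural genes by the EMCV IRES. Transiently transfected into Lunet cells, 10,000 cells/well. 3-fold serial dilutions, 0.5% DMSO final, 3 days. Read-out: firefly luciferase (Bright-Glo).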

[12] = Cytotoxicity against human U937 cells treated for 8 days measured post-last dose by Celltiter-glo luminescent assay; format: cell-based, U-937; in short: as §2
[13] = Cytotoxicity against human HeLa cells treated for 8 days measured post-last dose by Celltiter-glo luminescent assay; format: cell-based; in short: as §2
[14] = tested on: Hepatitis C virus; assay: Antiviral activity against HCV genotype 1b con1 subgenomic replicon expressing NS5B measured after 3 days by bright-glo luciferase reporter gene assay; format: functional, organism-based, Hepacivirus hominis; conditions: subtype 1b con1, 72 h; in short: as §3
[15] = Drug metabolism in human hepatocytes assessed as 2a-TP formation per million cells at 50 uM after 24 hrs by LC-MS/MS analysis; format: ADME, cell-based, Hepatocyte
In short: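 Primary human hepatocytes, 1.5-2 million cells/well, in Williams E medium, acclimated >18 h. Incubated with compound at 50 μM extracellular for 24 h at 37°C, 5% CO2. Washed with cold saline, methanol/water lysis, NTP measured by LC-MS/MS per million cells.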

[16] = Drug metabolism in human HuH7 cells assessed as 2a-TP formation per million cells at 50 uM after 24 hrs by LC-MS/MS analysis; format: ADME, cell-based; conditions: huh-7, 24 h
In short: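 Huh-7 cells in 6-well plates, DMEM with 10% FBS and G418, incubated with compound at 50 μM extracellular for 24 h at 37°C, 5% CO2. Washed with cold 0.9% NaCl, lysed in 70% methanol. Intracellular NTP by LC-MS/MS against cell-matrix calibrants, internal standard N6-benzoyladenine; expressed per million cells.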

[17] = tested on: Hepatitis C virus; assay: Antiviral activity against HCV genotype 2b subgenomic replicon expressing NS5B measured after 3 days by bright-glo luciferase reporter gene assay; format: functional, organism-based, Hepacivirus hominis; conditions: subtype 2b, 72 h; in short: as §3
[18] = Cytotoxicity against human MT4 cells treated for 8 days measured post-last dose by Celltiter-glo luminescent assay; format: cell-based; in short: as §2
[19] = tested on: Hepatitis C virus; assay: Antiviral activity against HCV genotype 3a NZL1 subgenomic replicon expressing NS5B measured after 3 days by bright-glo luciferase reporter gene assay; format: functional, organism-based, Hepacivirus hominis; conditions: subtype 3a NZL1, 72 h; in short: as §3
[20] = tested on: Hepatitis C virus; assay: Antiviral activity against HCV genotype 4a subgenomic replicon expressing NS5B measured after 3 days by bright-glo luciferase reporter gene assay; format: functional, organism-based, Hepacivirus hominis; conditions: subtype 4a, 72 h; in short: as §3
[21] = Drug metabolism in Beagle dog liver assessed as 2a-TP level at 9.87 mg/kg, po administered as single dose measured at 24 hrs by LC-MS/MS analysis; format: ADME, organism-based, Canis lupus familiaris; conditions: in vivo; in short: as §1

CC(C)OC(=O)[C@H](C)N[P@](=O)(OC[C@@]1(F)O[C@@H](n2ccc(=O)[nH]c2=O)[C@](C)(O)[C@@H]1O)Oc1ccccc1 [ADAFOSBUVIR]
pEC50 [1]: 7.15
Drug metabolism [2]: 35.222 µM
Drug metabolism [3]: 23.19 µM
Activity [4]: 100%
CC50 at 72 h [5]: > 99000 nM
CC50 at 192 h [6]: > 100000 nM
CC50 at 192 h [7]: 96100 nM
Drug metabolism [8]: Dose-dependent effect
Drug metabolism [9]: Metabolite_Detected
CC50 at 192 h [10]: > 100000 nM
pEC50 [11]: 7.22
CC50 at 192 h [12]: > 100000 nM
CC50 at 192 h [13]: > 100000 nM
pEC50 [14]: 7.40
Drug metabolism [15]: 3540 pmol
Drug metabolism [16]: 5695 pmol
pEC50 [17]: 7.40
CC50 at 192 h [18]: > 100000 nM
pEC50 [19]: 7.22
pEC50 [20]: 7.22
Drug metabolism [21]: 29.991 µM

Reference: ChEMBL document CHEMBL4393666, “Synthesis and Anti-HCV Activities of 4'-Fluoro-2'-Substituted Uridine Triphosphates and Nucleotide Prodrugs: Discovery of 4'-Fluoro-2'- C-methyluridine 5'-Phosphoramidate Prodrug (AL-335) for the Treatment of Hepatitis C Infection” (J Med Chem, 2019)
